Measurements of several laboratories.
Organism: Plasmodium falciparum
Effect on: parasite growth

SMILES	method	strain	time	setting	IC50
CCN(CC)CCCC(C)Nc1ccnc2cc(Cl)ccc12 (stereo not shown)		NF54		blood stage	11.7 nM
CCCCCCCCCCCCCCCCCC(=O)O	SYBR Green	3D7	48 h	blood stage	7.66 µg/mL
O=C1C(O)=C([C@H]2CC[C@H](c3ccc(Cl)cc3)CC2)C(=O)c2ccccc21	SYBR Green	D6	72 h	blood stage	0.106 nM
N=C(CC(O)c1nc2ccccc2c2ccc(Br)cc12)Nc1ccc(F)cc1 (stereo not shown)	ELISA	DD2	72 h	drug-resistant strain, blood stage	46.3 nM
COc1ccc2cc1Oc1ccc(cc1)C[C@H]1c3c(cc4c(c3Oc3cc5c(cc3OC)CCN(C)[C@@H]5C2)OCO4)CCN1C	SYBR Green	3D7		blood stage	664 nM
N=C(CC(O)c1nc2ccccc2c2ccc(Cl)cc12)Nc1ccc(F)cc1 (stereo not shown)	ELISA	DD2	72 h	drug-resistant strain, blood stage	49.9 nM
COC1=CC(c2ccc[nH]2)=N/C1=C\c1[nH]c(Cc2ccc(OC(F)(F)F)cc2)cc1Cc1ccc(OC(F)(F)F)cc1	SYBR Green	D6	72 h	blood stage	25.2 nM
N=C(CC(O)c1cc2cccnc2c2cccnc12)Nc1ccc(F)cc1 (stereo not shown)	ELISA	DD2	72 h	drug-resistant strain, blood stage	8780 nM
Cc1[nH]c(/C=C2\N=C(c3ccc[nH]3)C=C2OCc2ccccc2)cc1Cc1ccc(OC(F)(F)F)cc1	SYBR Green	D6	72 h	blood stage	9.63 nM
CCCCCCCCNC(C)C(O)c1ccc(SC(C)C)cc1 (stereo not shown)	SYBR Green	3D7		blood stage	807 nM
N=C(CC(O)c1cc2c(F)cc(F)cc2c2cc(C(F)(F)F)ccc12)Nc1ccc(F)c(F)c1 (stereo not shown)	ELISA	3D7	72 h	blood stage	7.2 nM
CC1=C(C)/C(=C/c2[nH]c(Cc3ccc(OC(F)(F)F)cc3)cc2Cc2ccc(OC(F)(F)F)cc2)N=C1c1ccc[nH]1	SYBR Green	D6	72 h	blood stage	1300 nM
CNCC[C@H](Oc1cccc2ccccc12)c1cccs1	SYBR Green	3D7		blood stage	233 nM
